Measured values as given in ChEMBL document CHEMBL3352188, “Synthesis, antimicrobial and molecular docking studies of enantiomerically pure N-alkylated β-amino alcohols from phenylpropanolamines” (2014).

Assays:
Pseudomonas aeruginosa [1] = assay: Antimicrobial activity against Pseudomonas aeruginosa MTCC 741 at 1 mg/disc after 24 hrs by disc diffusion assay; format: functional
Method in brief: (§1)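 Disc diffusion on Mueller Hinton agar. Inoculum was grown in MHB for 24 h at 37 °C, swabbed onto the plates and dried for 10 min. Discs with 1 mg compound were left 30 min at room temperature for diffusion, then incubated at 37 °C for 24 h. Inhibition zone was read in mm; run twice. Solvent was the negative control, streptomycin the positive control.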

Candida albicans [2] = assay: Antimicrobial activity against Candida albicans MTCC 227 at 1 mg/disc after 24 hrs by disc diffusion assay; format: functional
Malassezia pachydermatis [3] = assay: Antimicrobial activity against Malassezia pachydermatis at 1 mg/disc after 24 hrs by disc diffusion assay; format: functional
Bacillus subtilis [4] = assay: Antimicrobial activity against Bacillus subtilis MTCC 441 after 24 hrs by two fold dilution method; format: functional; conditions: MTCC 441, 24 h
Method in brief: (§2)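 Broth two-fold serial dilution in 96-well plates from 1000 to 7.81 µg/mL, compound in DMSO (2%). Inoculum was grown in MHB for 24 h at 37 °C; plates were incubated 24 h at 37 °C. 5 µL of broth was spotted onto MHA; MIC was the lowest concentration with no visible growth on agar. Streptomycin was the positive control.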

Micrococcus luteus [5] = assay: Antimicrobial activity against Micrococcus luteus MTCC 106 after 24 hrs by two fold dilution method; format: functional; conditions: MTCC 106, 24 h; method in brief: as §2
Klebsiella aerogenes [6] = assay: Antimicrobial activity against Enterobacter aerogenes MTCC 111 after 24 hrs by two fold dilution method; format: functional; conditions: MTCC 111, 24 h; method in brief: as §2
Staphylococcus aureus [7] = assay: Antimicrobial activity against Staphylococcus aureus MTCC 96 after 24 hrs by two fold dilution method; format: functional; conditions: MTCC 96, 24 h; method in brief: as §2
Salmonella typhimurium [8] = assay: Antimicrobial activity against Salmonella typhimurium MTCC 1251 after 24 hrs by two fold dilution method; format: functional, Salmonella enterica subsp. enterica serovar Typhimurium; conditions: Salmonella enterica, MTCC 1251, 24 h; method in brief: as §2
Klebsiella pneumoniae [9] = assay: Antimicrobial activity against Klebsiella pneumoniae MTCC 109 after 24 hrs by two fold dilution method; format: functional; conditions: MTCC 109, 24 h; method in brief: as §2
Proteus vulgaris [10] = assay: Antimicrobial activity against Proteus vulgaris MTCC 1771 after 24 hrs by two fold dilution method; format: functional; conditions: MTCC 1771, 24 h; method in brief: as §2
Staphylococcus aureus [11] = assay: Antimicrobial activity against methicillin-resistant Staphylococcus aureus MTCC 96 after 24 hrs by two fold dilution method; format: functional; conditions: MTCC 96, 24 h; method in brief: as §2
[12] = test system: Salmonella enterica subsp. enterica serovar Paratyphi B; assay: Antimicrobial activity against Salmonella paratyphi B after 24 hrs by two fold dilution method; format: functional; method in brief: as §2
Shigella flexneri [13] = assay: Antimicrobial activity against Shigella flexneri MTCC 1457 after 24 hrs by two fold dilution method; format: functional; conditions: MTCC 1457, 24 h; method in brief: as §2
Pseudomonas aeruginosa [14] = assay: Antimicrobial activity against Pseudomonas aeruginosa MTCC 741 after 24 hrs by two fold dilution method; format: functional; conditions: MTCC 741, 24 h; method in brief: as §2
Candida albicans [15] = assay: Antimicrobial activity against Candida albicans MTCC 227 after 48 to 72 hrs by two fold dilution method; format: functional
Method in brief: (§3)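 Yeast was grown in Sabouraud dextrose broth at 28 °C for 48 h and tested per CLSI reference methods. Two-fold serial dilutions from 1000 to 7.81 µg/mL, compound in DMSO (2%), in 96-well plates, incubated 48–72 h at 28 °C. MIC was the lowest concentration with no visible fungal growth. Ketoconazole was the positive control.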

Malassezia pachydermatis [16] = assay: Antimicrobial activity against Malassezia pachydermatis after 48 to 72 hrs by two fold dilution method; format: functional; method in brief: as §3
Bacillus subtilis [17] = assay: Bactericidal activity against Bacillus subtilis MTCC 441 after 24 hrs by two fold dilution method; format: functional; conditions: MTCC 441, 24 h
Method in brief: (§4)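 Tubes held 5 mL MHB with two-fold dilutions from 1000 to 7.81 µg/mL and were inoculated with 5 × 10^5 to 1 × 10^6 cells in 0.1 mL MHB, incubated without shaking. Turbidity was checked at 20 h, tubes vortexed and re-incubated 4 h.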

Micrococcus luteus [18] = assay: Bactericidal activity against Micrococcus luteus MTCC 106 after 24 hrs by two fold dilution method; format: functional; conditions: MTCC 106, 24 h; method in brief: as §4
Klebsiella aerogenes [19] = assay: Bactericidal activity against Enterobacter aerogenes MTCC 111 after 24 hrs by two fold dilution method; format: functional; conditions: MTCC 111, 24 h; method in brief: as §4
Staphylococcus aureus [20] = assay: Bactericidal activity against Staphylococcus aureus MTCC 96 after 24 hrs by two fold dilution method; format: functional; conditions: MTCC 96, 24 h; method in brief: as §4
Salmonella typhimurium [21] = assay: Bactericidal activity against Salmonella typhimurium MTCC 1251 after 24 hrs by two fold dilution method; format: functional, Salmonella enterica subsp. enterica serovar Typhimurium; conditions: Salmonella enterica, MTCC 1251, 24 h; method in brief: as §4
Klebsiella pneumoniae [22] = assay: Bactericidal activity against Klebsiella pneumoniae MTCC 109 after 24 hrs by two fold dilution method; format: functional; conditions: MTCC 109, 24 h; method in brief: as §4
Proteus vulgaris [23] = assay: Bactericidal activity against Proteus vulgaris MTCC 1771 after 24 hrs by two fold dilution method; format: functional; conditions: MTCC 1771, 24 h; method in brief: as §4
Staphylococcus aureus [24] = assay: Bactericidal activity against methicillin-resistant Staphylococcus aureus MTCC 96 after 24 hrs by two fold dilution method; format: functional; conditions: MTCC 96, 24 h; method in brief: as §4
[25] = test system: Salmonella enterica subsp. enterica serovar Paratyphi B; assay: Bactericidal activity against Salmonella paratyphi B after 24 hrs by two fold dilution method; format: functional; method in brief: as §4
Shigella flexneri [26] = assay: Bactericidal activity against Shigella flexneri MTCC 1457 after 24 hrs by two fold dilution method; format: functional; conditions: MTCC 1457, 24 h; method in brief: as §4
Pseudomonas aeruginosa [27] = assay: Bactericidal activity against Pseudomonas aeruginosa MTCC 741 after 24 hrs by two fold dilution method; format: functional; conditions: MTCC 741, 24 h; method in brief: as §4
Candida albicans [28] = assay: Fungicidal activity against Candida albicans MTCC 227 after 48 to 72 hrs by two fold dilution method; format: functional
Malassezia pachydermatis [29] = assay: Fungicidal activity against Malassezia pachydermatis after 48 to 72 hrs by two fold dilution method; format: functional
Bacillus subtilis [30] = assay: Antimicrobial activity against Bacillus subtilis MTCC 441 at 1 mg/disc after 24 hrs by disc diffusion assay; format: functional; method in brief: as §1
Micrococcus luteus [31] = assay: Antimicrobial activity against Micrococcus luteus MTCC 106 at 1 mg/disc after 24 hrs by disc diffusion assay; format: functional; method in brief: as §1
Klebsiella aerogenes [32] = assay: Antimicrobial activity against Enterobacter aerogenes MTCC 111 at 1 mg/disc after 24 hrs by disc diffusion assay; format: functional; method in brief: as §1
Staphylococcus aureus [33] = assay: Antimicrobial activity against Staphylococcus aureus MTCC 96 at 1 mg/disc after 24 hrs by disc diffusion assay; format: functional; method in brief: as §1
Salmonella typhimurium [34] = assay: Antimicrobial activity against Salmonella typhimurium MTCC 1251 at 1 mg/disc after 24 hrs by disc diffusion assay; format: functional, Salmonella enterica subsp. enterica serovar Typhimurium; method in brief: as §1
Klebsiella pneumoniae [35] = assay: Antimicrobial activity against Klebsiella pneumoniae MTCC 109 at 1 mg/disc after 24 hrs by disc diffusion assay; format: functional; method in brief: as §1
Proteus vulgaris [36] = assay: Antimicrobial activity against Proteus vulgaris MTCC 1771 at 1 mg/disc after 24 hrs by disc diffusion assay; format: functional; method in brief: as §1
Staphylococcus aureus [37] = assay: Antimicrobial activity against […] Staphylococcus aureus MTCC 96 at 1 mg/disc after 24 hrs by disc diffusion assay; format: functional; method in brief: as §1
[38] = test system: Salmonella enterica subsp. enterica serovar Paratyphi B; assay: Antimicrobial activity against Salmonella paratyphi B at 1 mg/disc after 24 hrs by disc diffusion assay; format: functional; method in brief: as §1
Shigella flexneri [39] = assay: Antimicrobial activity against Shigella flexneri MTCC 1457 at 1 mg/disc after 24 hrs by disc diffusion assay; format: functional; method in brief: as §1

| SMILES | inhibition zone (IZ) (Pseudomonas aeruginosa [1]) [mm] | inhibition zone (IZ) (Candida albicans [2]) [mm] | inhibition zone (IZ) (Malassezia pachydermatis [3]) [mm] | MIC (Bacillus subtilis [4]) [µg/mL] | MIC (Micrococcus luteus [5]) [µg/mL] | MIC (Klebsiella aerogenes [6]) [µg/mL] | MIC (Staphylococcus aureus [7]) [µg/mL] | MIC (Salmonella typhimurium [8]) [µg/mL] | MIC (Klebsiella pneumoniae [9]) [µg/mL] | MIC (Proteus vulgaris [10]) [µg/mL] | MIC (Staphylococcus aureus [11]) [µg/mL] | MIC [12] [µg/mL] | MIC (Shigella flexneri [13]) [µg/mL] | MIC (Pseudomonas aeruginosa [14]) [µg/mL] | MIC (Candida albicans [15]) [µg/mL] | MIC (Malassezia pachydermatis [16]) [µg/mL] | MBC (Bacillus subtilis [17]) [µg/mL] | MBC (Micrococcus luteus [18]) [µg/mL] | MBC (Klebsiella aerogenes [19]) [µg/mL] | MBC (Staphylococcus aureus [20]) [µg/mL] | also measured |
| --- | --- | --- | --- | --- | --- | --- | --- | --- | --- | --- | --- | --- | --- | --- | --- | --- | --- | --- | --- | --- | --- |
| CC(C)C[C@H](C)N[C@H](C)[C@@H](O)c1ccccc1.Cl | 11 | 13 | 12 | 250 | 250 | 250 | 250 | 500 | 250 | 125 | 125 | 250 | 250 | 250 | 250 | 250 | 250 | 500 | 250 | 250 | MBC (Salmonella typhimurium [21]): 500 µg/mL; MBC (Klebsiella pneumoniae [22]): 250 µg/mL; MBC (Proteus vulgaris [23]): 125 µg/mL; MBC (Staphylococcus aureus [24]): 250 µg/mL; MBC [25]: 500 µg/mL; MBC (Shigella flexneri [26]): 500 µg/mL; MBC (Pseudomonas aeruginosa [27]): 500 µg/mL; MFC (Candida albicans [28]): 250 µg/mL; MFC (Malassezia pachydermatis [29]): 250 µg/mL; inhibition zone (IZ) (Bacillus subtilis [30]): 12 mm; inhibition zone (IZ) (Micrococcus luteus [31]): 13 mm; inhibition zone (IZ) (Klebsiella aerogenes [32]): 12 mm; inhibition zone (IZ) (Staphylococcus aureus [33]): 13 mm; inhibition zone (IZ) (Salmonella typhimurium [34]): 10 mm; inhibition zone (IZ) (Klebsiella pneumoniae [35]): 13 mm; inhibition zone (IZ) (Proteus vulgaris [36]): 14 mm; inhibition zone (IZ) (Staphylococcus aureus [37]): 15 mm; inhibition zone (IZ) [38]: 10 mm; inhibition zone (IZ) (Shigella flexneri [39]): 10 mm |
| CC[C@H](N[C@H](C)[C@@H](O)c1ccccc1)c1ccccc1.Cl | 16 | 20 | 22 | 31.2 | 31.2 | 31.2 | 15.6 | 62.5 | 31.2 | 31.2 | 31.2 | 62.5 | 31.2 | 62.5 | 31.2 | 31.2 | 62.5 | 31.2 | 31.2 | 31.2 | MBC (Salmonella typhimurium [21]): 62.5 µg/mL; MBC (Klebsiella pneumoniae [22]): 62.5 µg/mL; MBC (Proteus vulgaris [23]): 62.5 µg/mL; MBC (Staphylococcus aureus [24]): 31.2 µg/mL; MBC [25]: 62.5 µg/mL; MBC (Shigella flexneri [26]): 62.5 µg/mL; MBC (Pseudomonas aeruginosa [27]): 125 µg/mL; MFC (Candida albicans [28]): 31.2 µg/mL; MFC (Malassezia pachydermatis [29]): 31.2 µg/mL; inhibition zone (IZ) (Bacillus subtilis [30]): 22 mm; inhibition zone (IZ) (Micrococcus luteus [31]): 23 mm; inhibition zone (IZ) (Klebsiella aerogenes [32]): 20 mm; inhibition zone (IZ) (Staphylococcus aureus [33]): 24 mm; inhibition zone (IZ) (Salmonella typhimurium [34]): 19 mm; inhibition zone (IZ) (Klebsiella pneumoniae [35]): 24 mm; inhibition zone (IZ) (Proteus vulgaris [36]): 20 mm; inhibition zone (IZ) (Staphylococcus aureus [37]): 22 mm; inhibition zone (IZ) [38]: 20 mm; inhibition zone (IZ) (Shigella flexneri [39]): 20 mm |
| COc1ccc([C@@H](C)N[C@@H](C)[C@H](O)c2ccccc2)cc1.Cl | 15 | 17 | 18 | 125 | 125 | 125 | 125 | 250 | 62.5 | 62.5 | 125 | 125 | 31.2 | 125 | 62.5 | 62.5 | 250 | 250 | 125 | 250 | MBC (Salmonella typhimurium [21]): 500 µg/mL; MBC (Klebsiella pneumoniae [22]): 125 µg/mL; MBC (Proteus vulgaris [23]): 62.5 µg/mL; MBC (Staphylococcus aureus [24]): 250 µg/mL; MBC [25]: 125 µg/mL; MBC (Shigella flexneri [26]): 31.2 µg/mL; MBC (Pseudomonas aeruginosa [27]): 250 µg/mL; MFC (Candida albicans [28]): 62.5 µg/mL; MFC (Malassezia pachydermatis [29]): 62.5 µg/mL; inhibition zone (IZ) (Bacillus subtilis [30]): 14 mm; inhibition zone (IZ) (Micrococcus luteus [31]): 15 mm; inhibition zone (IZ) (Klebsiella aerogenes [32]): 14 mm; inhibition zone (IZ) (Staphylococcus aureus [33]): 15 mm; inhibition zone (IZ) (Salmonella typhimurium [34]): 13 mm; inhibition zone (IZ) (Klebsiella pneumoniae [35]): 18 mm; inhibition zone (IZ) (Proteus vulgaris [36]): 17 mm; inhibition zone (IZ) (Staphylococcus aureus [37]): 15 mm; inhibition zone (IZ) [38]: 16 mm; inhibition zone (IZ) (Shigella flexneri [39]): 18 mm |
